Rows were chosen to be rich in hits. Some 3.1% of all compounds tested hit in one or more screens of this group.
ABHD5-PLIN5 inh: inhibitors of human ABHD5-perilipin-5 interaction; inhibition, % at 4 µM; Split G. princeps luciferase complementation, luminescence, 4 h; actives 0.78% (n = 360,000);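 active means inhibition above the mean inhibition across every tested compound plus 3 SD, cut at about 22% in these data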
PRMT1 inh: PRMT1 (human) inhibition, primary screen. recombinant PRMT1, activity-based probe fluorescence polarization. inhibition, % at 2.79 µM. actives 1.3% (n = 370,000). Q99873. AID 652257;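 active means inhibition above about 21% made by adding two undisclosed values, limit read from the data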
MBD2 DNA inh: inhibitors of human MBD2 binding to methylated oligonucleotide; Q9UBB5; TR-FRET; inhibition, % at 4.4 µM; actives 0.31% (n = 370,000); AID 686964; in the data active means inhibition above about 13%
RBBP9 inhibitor: blocks human serine hydrolase RBBP9; O75884; actives 0.2% (n = 220,000); inhibition, % at 7.94 µM; AID 1515; recombinant RBBP9, FP-Rh probe fluorescence polarization;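 active means inhibition above the campaign mean of all tested compounds plus 3 SD, cut at about 14% in these data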
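System: RBBP9 protein / Quantity: 2.5 µM RBBP9 dispensing solution, before mixing / Also added: Serine-hydrolase probe FP-Rh, 375 nM pre-mixing / Dosing: 7.94 µM single dose, 0.794% DMSO / Timing: enzyme-compound preincubation 30 min, then probe labeling 45 min, 25 °C / Signal: FP readout at 525/598 nm / Controls: DMSO-treated enzyme wells and wells lacking RBBP9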
LEDGF integ inh: blocks HIV-1 LEDGF/p75-dependent DNA integration; inhibition, % at 3.7 µM; AID 743269; TR-FRET IN-LEDGF/p75 DNA integration, Eu/Cy5; actives 0.64% (n = 370,000);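 active means inhibition above the screen-wide mean plus 3 SD, cut at about 13% in these data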;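 further: signal is the Cy5 over europium emission ratio at 671 and 618 nm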
UHRF1 binding: UHRF1 methyl-DNA binding inhibition. Q96T88. UHRF1 binding to methylated oligo, TR-FRET. inhibition, % at 4.4 µM. actives 0.75% (n = 370,000);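 further: UHRF1 SRA domain binding a hemimethylated CpG hairpin DNA probe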
Target sequence (Q96T88 whole entry, looked up, the tested form may be a part): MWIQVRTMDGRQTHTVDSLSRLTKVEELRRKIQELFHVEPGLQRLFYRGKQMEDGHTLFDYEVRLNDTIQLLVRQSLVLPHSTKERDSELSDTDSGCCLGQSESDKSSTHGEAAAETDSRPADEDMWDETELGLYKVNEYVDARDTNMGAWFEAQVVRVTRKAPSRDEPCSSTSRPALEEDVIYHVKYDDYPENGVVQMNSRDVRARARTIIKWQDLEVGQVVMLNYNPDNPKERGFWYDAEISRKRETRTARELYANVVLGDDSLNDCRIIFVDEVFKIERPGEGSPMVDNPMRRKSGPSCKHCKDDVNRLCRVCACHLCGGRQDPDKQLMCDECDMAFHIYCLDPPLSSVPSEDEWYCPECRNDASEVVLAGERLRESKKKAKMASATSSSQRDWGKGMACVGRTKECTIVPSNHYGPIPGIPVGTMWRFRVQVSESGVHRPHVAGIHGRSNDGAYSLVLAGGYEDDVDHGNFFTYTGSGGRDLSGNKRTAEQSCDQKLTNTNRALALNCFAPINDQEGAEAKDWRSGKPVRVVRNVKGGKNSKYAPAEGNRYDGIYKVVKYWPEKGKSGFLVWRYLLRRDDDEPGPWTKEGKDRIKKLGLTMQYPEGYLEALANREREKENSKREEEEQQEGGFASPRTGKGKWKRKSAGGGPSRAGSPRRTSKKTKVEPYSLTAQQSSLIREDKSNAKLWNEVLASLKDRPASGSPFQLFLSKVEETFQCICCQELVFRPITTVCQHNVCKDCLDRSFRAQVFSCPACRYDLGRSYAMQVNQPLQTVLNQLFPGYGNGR
UHRF1 ctr MBD2: counter-screen for MBD2 inhibitors: human UHRF1 methylated DNA binding inhibitors | shares compounds with MBD2 DNA inh | UHRF1 binding to methylated oligonucleotide, TR-FRET | inhibition, % at 4.4 µM | actives 25% (n = 1,000);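 further: UHRF1 SRA domain binding a labeled hemimethylated CpG hairpin DNA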
MBD2 DBD conf: confirmation of human MBD2-DBD methylated oligonucleotide binding inhibitors; actives 26% (n = 1,000); AID 720531; TR-FRET MBD2-DBD binding to methylated oligonucleotide; inhibition, % at 4.4 µM; shares compounds with MBD2 DNA inh; in the data active means inhibition above about 14%
Hits are given with their value; i = inactive; nt = not tested or not shown. Unless noted, no stated cut-off is given here; in the data, active means inhibition above about 21%; inactive means the rest.

SMILES | ABHD5-PLIN5 inh | PRMT1 inh | MBD2 DNA inh | RBBP9 inhibitor | LEDGF integ inh | UHRF1 binding | UHRF1 ctr MBD2 | MBD2 DBD conf
Cc1cc(C)cc(C(=O)OCCN(C)C2CN(Cc3cn(Cc4cccc(F)c4)nn3)S(=O)(=O)C2)c1 (stereo not drawn) | nt | i | i | nt | i | i | nt | nt
COc1ncccc1-c1cc2nc(NCCCN(C)C)n(C)c(=O)c2s1 | i | i | 14.0 | nt | i | i | 29.7 | 17.3
C[C@H](O)[C@@H]1C(=O)N2CCc3c([nH]c4cccc(-c5ccccc5)c34)[C@@H]2C[C@@H]1N(C)C(=O)Nc1ccccc1 | nt | i | i | nt | i | i | nt | nt
Cc1cc(C)c2nc3nc(C)c(C)cc3c(N)c2c1 | i | i | 21 | i | i | 26 | 41 | 38
Cc1ccc(S(=O)(=O)NNC(=O)c2ccncc2)cc1 | i | i | 23 | i | i | i | i | i
O=C(NCC1COCCO1)C1CCN(S(=O)(=O)c2cccc3ccccc23)CC1 (stereo not drawn) | nt | i | i | nt | i | i | nt | nt
COc1ccc(NC(=O)COC(=O)CC23CC4CC(CC(C4)C2)C3)c([N+](=O)[O-])c1 | i | i | 46 | i | i | i | i | i
Cc1ccc(-c2nnc(SCC(C)C)n2C)cc1 | i | i | i | i | i | i | nt | nt
O=C(/C=C/Nc1ccccc1)c1ccccc1 | i | i | i | i | i | i | nt | nt
Cc1cc(=O)oc2n[nH]c(-c3ccccc3)c12 | i | i | i | i | i | i | nt | nt
COc1ccc(Cc2c[nH]c(=O)[nH]c2=O)cc1 | i | i | 16.1 | i | i | 23.6 | i | i
CN1C(=O)C[C@@](C#N)(C(=O)NCCc2ccccc2)[C@H]1c1ccccc1 | nt | i | i | nt | i | i | nt | nt
O=c1[nH]c(=S)[nH]c2c1C(c1ccc(Br)cc1)c1c([nH]c(=S)[nH]c1=O)O2 | i | 44.5 | 104.7 | nt | 82.9 | 107.3 | 104.4 | 88.4
COC(=O)C1C(c2ccccc2)C=CC(c2ccccc2)C1C(=O)O (stereo not drawn) | i | i | 43.8 | i | i | i | i | i
C/C(=N\NC(=O)C1CCCN(S(=O)(=O)c2ccccc2)C1)c1ccccn1 (stereo not drawn) | i | i | 15.9 | i | i | i | i | i
Cc1ccc(NC(=O)NCCCN2CCCC2=O)cc1Cl | i | i | i | nt | i | i | nt | nt
O=C(Nc1ccccc1)OCCN1CCCC12CCC(c1ccccc1)CC2 (stereo not drawn) | nt | i | i | nt | i | i | nt | nt
COc1ccc(Cc2nnc(NC(=O)C3CCCO3)s2)cc1 (stereo not drawn) | i | i | 15.3 | i | i | i | i | i
N#CCSc1ncnc2sc3c(c12)CCC3 | i | i | 14 | i | i | 24 | i | i
Cc1ccc(C)c2nc(Cl)c(C#N)cc12 | i | i | 14 | i | i | i | i | i
CCc1ccccc1CNC(=O)C1CCC(CNS(=O)(=O)c2cccc3cccnc23)CC1 (stereo not drawn) | nt | i | i | nt | i | i | nt | nt
COc1cccc(NC(=S)N2CCN(Cc3ccccc3)CC2)c1 | i | i | 17.2 | i | i | i | i | i
CCOC(=O)[C@]12CCC=C1N(Cc1ccco1)C(=O)[C@H](CC(=O)N1CCC(c3ccccc3)CC1)C2 | i | i | 15 | nt | i | i | i | i
Cc1ccc(CN(C)C(=O)c2cccc(S(=O)(=O)N3CCc4ccccc43)c2)cc1 | i | i | 14.7 | nt | i | i | i | i
C/C(=N\NC(=O)Cc1csc(N2CCOCC2)n1)c1ccccc1 | i | i | i | i | i | i | nt | nt
SMILES | ABHD5-PLIN5 inh | PRMT1 inh | MBD2 DNA inh | RBBP9 inhibitor | LEDGF integ inh | UHRF1 binding | UHRF1 ctr MBD2 | MBD2 DBD conf
S=c1[nH]c(-c2ccccc2)cn1/N=C/c1ccc(Br)cc1 | i | i | i | i | i | i | nt | nt
CC12CCC(C(N)=O)(c3nc4ccccc4nc31)C2(C)C (stereo not drawn) | i | i | 13.4 | i | i | i | i | i
Cc1ccc(Nc2nc(-c3c(C)nc4ccccn34)cs2)cc1 | i | i | i | i | i | i | nt | nt
Cc1c(Cl)cccc1NC(=O)Cn1cccc1 | i | i | i | i | i | i | nt | nt
Cc1cc2[nH]c3c(c[n+](C)c4ccccc34)c2cc1C | i | i | 83.0 | i | i | 50.6 | 60.1 | 88.3
O=c1cc(-c2ccc(O)cc2)oc2c1ccc1ccccc12 | i | i | i | nt | i | i | nt | nt
CCCC[C@H]1C2CC(OC(=O)Nc3cc(C)cc(C)c3)C(C2)[C@H]2CCCCN21 (stereo partly drawn) | nt | i | i | nt | i | i | nt | nt
C=CC[C@@H](CC(=O)N(CCO)Cc1ccccc1)C(=O)N[C@@H](C)COC(=O)[C@@H](CC=C)CC(=O)OC(C)(C)C | i | i | 17.1 | nt | i | 27.4 | i | i
CCCC(=O)OCCNc1cc(SCc2ccco2)c2nonc2c1[N+](=O)[O-] | i | i | i | i | i | i | nt | nt
C[C@H]1COc2cc(N3CCOCC3)ccc2S(=O)(=O)N1 | nt | i | i | nt | i | i | nt | nt
CCCCCCSc1ccc([C@H]2N[C@@](Cc3ccccc3)(C(=O)OC)[C@H]3C(=O)N(C)C(=O)[C@@H]23)cc1 | i | i | 14 | nt | i | i | i | i
CC(C)CN(CC(C)C)C(=O)c1ccc2c(c1)NC(=O)C(C)(C)O2 | nt | i | i | nt | i | i | nt | nt
CCc1nc2c(OCc3cccc(OC)c3)cccn2c1N(C)C(=O)c1ccccc1F | i | i | 25.7 | nt | i | i | i | i
CCn1cnc2cc(NC(=O)COc3ccc(C)cc3)ccc21 | i | i | 14.7 | nt | i | i | i | i
Cc1cc(C(=O)COC(=O)c2cc(Cl)c(O)c(Cl)c2)c(C)n1C | i | i | 17.5 | nt | 42.6 | 33.4 | i | i
CCC(C)N(C(=O)CNc1nnnn1-c1ccccc1)C(C)CC (stereo not drawn) | nt | i | i | nt | i | i | nt | nt
Cc1ccc(CN(Cc2ccco2)C(=S)NCC(=O)NCc2cccnc2)cc1 | i | i | i | i | i | i | nt | nt
O=C(COC(=O)C1CC1)NC(=O)c1ccccc1 | i | i | 15.7 | nt | i | 22.5 | i | i
O=S1(=O)CC(N2CCCC2)CN1 (stereo not drawn) | nt | i | 15 | nt | i | i | i | i
O=C1NC2c3c(Cl)sc(Cl)c3C(=O)C2O1 (stereo not drawn) | i | i | 14 | nt | i | 35 | 32 | 16
C[C@@]12C(=O)N(c3cccc(Cl)c3)C(=O)N1[C@H](c1ccc(Cl)cc1)[C@@H]1C(=O)N(C3CCCCC3)C(=O)[C@@H]12 | i | i | i | nt | i | i | nt | nt

High-throughput results as filed in PubChem.
